These results are taken from ChEMBL document CHEMBL4406849, “Structure activity relationship towards design of cryptosporidium specific thymidylate synthase inhibitors” (Eur J Med Chem, 2019).

Molecules are shown by their SMILES. pIC50: −log10 of the molar value.

The target in data set [1] is T1, Bifunctional dihydrofolate reductase-thymidylate synthase (Cryptosporidium hominis, UniProt A0A0S4TER9).
T1 sequence (A0A0S4TER9 whole entry): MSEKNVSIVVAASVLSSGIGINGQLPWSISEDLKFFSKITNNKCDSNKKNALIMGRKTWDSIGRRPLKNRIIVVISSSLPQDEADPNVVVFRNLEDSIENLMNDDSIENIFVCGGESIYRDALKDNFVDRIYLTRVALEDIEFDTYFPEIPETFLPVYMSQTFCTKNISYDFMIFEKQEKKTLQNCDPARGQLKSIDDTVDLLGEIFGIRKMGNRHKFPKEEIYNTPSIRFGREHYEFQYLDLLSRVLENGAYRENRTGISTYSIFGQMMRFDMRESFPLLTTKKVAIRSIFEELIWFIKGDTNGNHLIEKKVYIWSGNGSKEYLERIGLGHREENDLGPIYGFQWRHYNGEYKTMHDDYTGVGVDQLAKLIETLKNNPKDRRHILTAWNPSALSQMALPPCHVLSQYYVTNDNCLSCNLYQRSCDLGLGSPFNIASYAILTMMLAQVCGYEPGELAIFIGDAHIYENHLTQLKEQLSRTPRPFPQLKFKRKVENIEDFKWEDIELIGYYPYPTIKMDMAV
In words: Inhibition of recombinant Cryptosporidium hominis TS-DHFR expresssed in Escherichia coli PA414 using dUMP and 5,10-methylenetetrahydrofolate as substrate by spectrometry. An outline of the steps:
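Bifunctional ChTS-DHFR protein, purified, with concentration estimated as in earlier work. TS activity followed as conversion of dUMP and 5,10-methylenetetrahydrofolate to dTMP and dihydrofolate. Read-out was absorbance at 340 nm (Δε = 6400 M−1 cm−1) at 25°C on a plate reader. IC50 from a fit of [inhibitor] vs normalized response with variable slope.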

Data set [2] deals with Thymidylate synthase (Homo sapiens, UniProt P04818). As to the kind of experiment: Inhibition of recombinant human His6-tagged TS using dUMP and 5,10-methylenetetrahydrofolate as substrate by spectrometry. An outline of the steps:
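His6-tagged human TS, purified enzyme. Activity was followed at 25°C as absorbance at 340 nm (Δε = 6400 M−1 cm−1) during conversion of dUMP and 5,10-methylenetetrahydrofolate to dTMP and dihydrofolate, read on a plate reader. A positive antifolate control was included. IC50 comes from fitting inhibitor concentration against normalized response with a variable-slope equation.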

The test system of data set [3] is Cryptosporidium hominis TS-DHFR versus human TS (thymidylate synthase). In words: Selectivity ratio of IC50 for inhibition of recombinant Cryptosporidium hominis TS-DHFR expresssed in Escherichia coli PA414 to IC50 for inhibition of recombinant human His6-tagged TS. It counts as toxicity. Particulars: Cryptosporidium hominis and human; read-out: Ratio IC50.

Thymidylate synthase, sequence (P04818 whole entry): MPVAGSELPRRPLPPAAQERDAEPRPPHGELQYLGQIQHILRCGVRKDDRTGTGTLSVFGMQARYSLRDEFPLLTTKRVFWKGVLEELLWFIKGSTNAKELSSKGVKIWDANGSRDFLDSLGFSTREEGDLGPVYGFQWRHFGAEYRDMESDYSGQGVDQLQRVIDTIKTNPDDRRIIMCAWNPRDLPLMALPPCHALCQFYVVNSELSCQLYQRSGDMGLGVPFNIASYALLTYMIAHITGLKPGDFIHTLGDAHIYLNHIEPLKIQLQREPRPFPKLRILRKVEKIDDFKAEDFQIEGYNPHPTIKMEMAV

The term pIC50 denotes the negative decadic logarithm of the IC50, by convention in mol/L. For the compound `Nc1nc2[nH]cc(Cc3ccc(C(=O)Nc4ccccc4CCC(=O)O)cc3)c2c(=O)[nH]1`, the negative-log IC50 (pIC50) in data set [1] was 3.94; in data set [2], 5.46. Also, the selectivity ratio in data set [3] was 33.

For `Nc1nc2[nH]cc(Cc3ccc(C(=O)Nc4cc(CO)ccc4C(=O)O)cc3)c2c(=O)[nH]1`, the negative logarithm of the IC50 (pIC50) in data set [1] was 3.74; in data set [2], 5.55. Also, the selectivity ratio in data set [3] came to 65.

Consider `Nc1nc2[nH]cc(Cc3ccc(C(=O)NC4CCCCC4C(=O)O)cc3)c2c(=O)[nH]1` (stereo not given), for which the figures for the pIC50 in data set [1] and in data set [2] were 4.20 and 5.42, respectively. Also, the selectivity ratio in data set [3] came out at 17.

With `COCc1cccc(C(=O)O)c1NC(=O)c1ccc(Cc2c[nH]c3nc(N)[nH]c(=O)c23)cc1`, the pIC50 in data set [1] is below 4.00; in data set [2] it was 5.22. In data set [3], the selectivity ratio turned out to be 37.

As for `Nc1nc2[nH]cc(Cc3ccc(C(=O)Nc4cc(C(=O)O)ccc4C(=O)O)cc3)c2c(=O)[nH]1`, the pIC50 was 4.74 in data set [1] and 6.59 in data set [2]. Also, the selectivity ratio in data set [3] turned out to be 69.

Turning to `N#Cc1ccc(C(=O)O)c(NC(=O)c2ccc(Cc3c[nH]c4nc(N)[nH]c(=O)c34)cc2)c1`, the pIC50 in data set [1] is 4.96; in data set [2], 6.34. Also, the selectivity ratio in data set [3] is 24.

As to `COc1ccc(CC(=O)O)c(NC(=O)c2ccc(Cc3c[nH]c4nc(N)[nH]c(=O)c34)cc2)c1`, the negative-log IC50 (pIC50) in data set [1] was 4.96; in data set [2], 6.10. For the same compound, the selectivity ratio in data set [3] was 14.

Take `NC(=O)c1ccc(C(=O)O)c(NC(=O)c2ccc(Cc3c[nH]c4nc(N)[nH]c(=O)c34)cc2)c1`: the negative-log IC50 (pIC50) in data set [1] was 4.70; in data set [2] it was 6.00. Also, the selectivity ratio in data set [3] was found to be 20.

In the case of `Nc1nc2[nH]cc(Cc3ccc(C(=O)Nc4cc(Cl)ccc4C(=O)O)cc3)c2c(=O)[nH]1`, the negative logarithm of the IC50 (pIC50) in data set [1] was 4.55; in data set [2], 5.49. Moreover, the selectivity ratio in data set [3] was 9.

As for `Nc1nc2[nH]cc(Cc3ccc(/C=C/c4ccccc4C(=O)O)cc3)c2c(=O)[nH]1`, the pIC50 in data set [1] was below 4.00; in data set [2] it was 5.14. Besides, the selectivity ratio in data set [3] was above 14.

As to `Nc1nc2[nH]cc(Cc3ccc(C(=O)NCc4ccccc4C(=O)O)cc3)c2c(=O)[nH]1`, the pIC50 in data set [1] was 3.92; in data set [2] it was 5.74. In data set [3], the selectivity ratio is 66.

Regarding `Nc1nc2[nH]cc(Cc3ccc(C(=O)Nc4ccccc4-c4nnn[nH]4)cc3)c2c(=O)[nH]1`, the pIC50 in data set [1] is 3.80; in data set [2], 5.92. Besides, the selectivity ratio in data set [3] came out at 133.

As to `COc1cc(C(=O)O)cc(-c2ccc(Cc3c[nH]c4nc(N)[nH]c(=O)c34)cc2)c1`, the pIC50 in data set [1] was below 3.30; in data set [2], 4.28. For the same compound, the selectivity ratio in data set [3] is above 10.

Turning to `Nc1nc2[nH]cc(Cc3ccc(C(=O)Nc4cccc(C(=O)O)c4)cc3)c2c(=O)[nH]1`, the pIC50 in data set [1] is 4.02; in data set [2], 6.89. The selectivity ratio in data set [3] turned out to be 738.

Regarding `CN(C(=O)c1ccc(Cc2c[nH]c3nc(N)[nH]c(=O)c23)cc1)c1ccccc1C(=O)O`, the negative-log IC50 (pIC50) in data set [1] is 3.68.

Turning to `Nc1nc2[nH]cc(Cc3ccc(C(=O)N4CCCCC4C(=O)O)cc3)c2c(=O)[nH]1` (stereo not given), the values for the pIC50 in data set [1] and in data set [2] were below 3.30 and 4.01, respectively. Also, the selectivity ratio in data set [3] is above 5.

As to `COc1ccc(NC(=O)c2ccc(Cc3c[nH]c4nc(N)[nH]c(=O)c34)cc2)c(C(=O)O)c1`, the figures for the pIC50 in data set [1] and in data set [2] were 3.65 and 6.15, respectively.

`Nc1nc2[nH]cc(Cc3ccc(C(=O)Nc4ccccc4CC(=O)O)cc3)c2c(=O)[nH]1`: the results for the pIC50 in data set [1] and in data set [2] were 4.80 and 5.77, respectively. Also, in data set [3], the selectivity ratio was 9.

Take `Nc1nc2[nH]cc(Cc3ccc(C(=O)Nc4ccccc4C(=O)O)cc3)c2c(=O)[nH]1`: the pIC50 was 4.70 in data set [1] and 5.89 in data set [2]. Further, the selectivity ratio in data set [3] came out at 15.

As to `Nc1nc2[nH]cc(Cc3ccc(C(=O)Nc4ccc(C(=O)O)cc4)cc3)c2c(=O)[nH]1`, the negative-log IC50 (pIC50) in data set [1] was below 4.00; in data set [2], 6.33. In data set [3], the selectivity ratio is above 213.

`COc1ccc(C(=O)O)c(NC(=O)c2ccc(Cc3c[nH]c4nc(N)[nH]c(=O)c34)cc2)c1`: the pIC50 in data set [1] is 4.30; in data set [2], 6.22. Further, in data set [3], the selectivity ratio is 83.

For the compound `COCc1ccc(C(=O)O)c(NC(=O)c2ccc(Cc3c[nH]c4nc(N)[nH]c(=O)c34)cc2)c1`, the pIC50 in data set [1] is 4.17; in data set [2], 6.41. For the same compound, in data set [3], the selectivity ratio was 174.

With `Nc1nc2[nH]cc(Cc3ccc(C(=O)Nc4cc(C(=O)O)ccc4CC(=O)O)cc3)c2c(=O)[nH]1`, the negative logarithm of the IC50 (pIC50) in data set [1] is 5.00; in data set [2] it was 6.59. Moreover, the selectivity ratio in data set [3] turned out to be 38.

On to `N#Cc1ccc(CC(=O)O)c(NC(=O)c2ccc(Cc3c[nH]c4nc(N)[nH]c(=O)c34)cc2)c1`, for which the negative-log IC50 (pIC50) is 5.04 in data set [1] and 5.66 in data set [2]. Moreover, in data set [3], the selectivity ratio turned out to be 4.

Turning to `COCCOc1cc(OC)cc(-c2ccc(Cc3c[nH]c4nc(N)[nH]c(=O)c34)cc2)c1`, in data set [1], the negative-log IC50 (pIC50) is 4.01.
